High-throughput results as filed in PubChem BioAssay.
PDI inh = inhibitors of human PDI, primary screen, biochemical, turbidity, single point, plate reader; Protein disulfide-isomerase (Homo sapiens), P07237; PDI insulin aggregation turbidity, A650, 90 min; inhibition, % at 10 µM; 350,000 compounds, 0.052% hits; AID 588391, 2011;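 active = mean inhibition across replicates of 30% or more, whatever share of single replicates reach that level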
Target sequence (P07237 whole entry, looked up): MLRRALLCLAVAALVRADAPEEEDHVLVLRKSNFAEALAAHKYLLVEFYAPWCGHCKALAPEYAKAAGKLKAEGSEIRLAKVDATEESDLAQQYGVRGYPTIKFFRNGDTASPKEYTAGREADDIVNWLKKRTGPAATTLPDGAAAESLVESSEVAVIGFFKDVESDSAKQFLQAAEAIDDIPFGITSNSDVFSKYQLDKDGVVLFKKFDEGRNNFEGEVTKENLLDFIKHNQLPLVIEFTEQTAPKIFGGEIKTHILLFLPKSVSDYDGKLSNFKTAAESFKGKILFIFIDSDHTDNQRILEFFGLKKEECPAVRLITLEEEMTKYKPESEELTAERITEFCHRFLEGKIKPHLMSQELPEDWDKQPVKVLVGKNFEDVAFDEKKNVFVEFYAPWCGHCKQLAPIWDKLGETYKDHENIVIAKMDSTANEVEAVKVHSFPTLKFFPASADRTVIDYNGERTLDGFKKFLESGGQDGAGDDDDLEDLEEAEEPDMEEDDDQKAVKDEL
INS-1E GSIS act = GLuc luminescence reporter in INS-1E cells, primary screen for activators of glucose-dependent secretion of insulin | INS-1E GLuc reporter insulin secretion, 2-3 h | activation, % at 16.6 µM | 370,000 compounds, 0.61% hits;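 active = lowest replicate activation of at least 40%, so every replicate reaches that level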
FN deposit inh = inhibitors of fibronectin matrix deposition, primary screen, AH1F cells, Alexa488-fibronectin fluorescence, plate reader; inhibition, % at 12.6 µM; 350,000 compounds, 0.086% hits; AH1F fibroblasts, overnight;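 active = mean inhibition across replicates of 30% or more, regardless of how many single replicates reach that level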
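Material – AH1F fibroblast monolayer, labelled fibronectin deposition · Reagent – labelled fibronectin 24 nM · Timing – 1 h adhesion, overnight exposure · Measured by – fluorescence at 485 nm excitation, 525 nm emission · Read-out – inhibition of fibronectin deposition signal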
ERp5 block = inhibitors of ERp5-driven insulin aggregation, primary screen, biochemical, turbidity, absorbance 650 nm, single point; Protein disulfide-isomerase A6 (Homo sapiens), Q15084; inhibition, % at 9.99 µM; 350,000 compounds, 0.05% hits; 90 min;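 active = mean replicate inhibition above about 25%, with every replicate also reaching it, limit read from the data, passing the limit was not always enough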
Env fusion inh = inhibitors of HIV-1 Env-driven cell-cell fusion, primary screen, HeLa-JRFL effector, CEM21 target cells, luciferase | inhibition, % at 12.3 µM | 360,000 compounds, 1.1% hits;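 active = mean replicate inhibition score of at least 50 and every replicate individually at or above 50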
A number is an active result; n = inactive; x = not tested or not shown; [ ] = dose if it differs, or a comment. This is a sample that favours compounds with a hit; in the whole collection about 1.4% have one here.

SMILES	PDI inh	INS-1E GSIS act	FN deposit inh	ERp5 block	Env fusion inh
CC1Sc2n(c3ccccc3[n+]2C)N=C1c1ccccc1 (stereo not given)	n	n	n	x	60
CCC(C)(C)NC(=O)C(c1ccc(OC)cc1)N(Cc1ccco1)C(=O)CCC(=O)Nc1cc(C)on1 (stereo not given)	n	x	n	x	33.9
c1ccc2c(-c3csc(-c4ccncc4)n3)c[nH]c2c1	n	n	32.8	n	n
COc1ccc2c3c(n(C)c2c1)[C@H](CO)N(CC1CC1)CC31CCN(C(=O)Nc2c(C)noc2C)CC1	x	n	x	n	x
CCC(=O)N(C)C[C@@H]1Oc2ncc(-c3ccc(C#N)cc3)cc2C(=O)N([C@H](C)CO)C[C@@H]1C	x	n	n	n	n
O=C(O)c1cccc(COc2ccc3c(c2)CCC3)c1	n	n	n	n	84.6
Cc1ccc(OCc2nnc(SCc3ccc(C#N)cc3)n2-c2ccc(C)cc2)cc1	n	n	x	x	64.7
CO[C@H]1CN(C)C(=O)c2ccc(NC(=O)C3CC3)cc2OC[C@@H](C)N(C(=O)C2CCOCC2)C[C@H]1C	x	n	n	n	x
CCOC(=O)C1=C(COC(=O)Cc2ccc(Br)cc2)NC(=O)NC1C (stereo not given)	n	n	n	n	n
COc1ccc2c3c(n(C)c2c1)[C@@H](CO)N(Cc1ccccc1)CC31CN(C)C1	x	n	x	n	x
O=C(CSc1nc2ccccc2c(=O)n1CCCN1CCOCC1)Nc1ccc(F)c(Cl)c1	n	n	n	n	71
CCc1ccc(-c2nc(CN3CCC(C(=O)NCCc4ccc(OC)c(OC)c4)CC3)c(C)o2)cc1	n	x	n	x	68
CC(C)Cn1c(SCC(=O)Nc2ccc3[nH]c(=O)[nH]c3c2)nc2ccccc2c1=O	n	45	x	n	n
C[C@H](CO)N1C[C@H](C)[C@@H](CN(C)C)OCCCC[C@H](C)Oc2ccc(NS(=O)(=O)c3ccc(F)cc3)cc2C1=O	x	n	n	n	n
O=C(C[C@@H]1CC[C@H]2[C@@H](COC[C@@H](O)CN2C(=O)c2ccc(F)cc2)O1)NCCCN1CCOCC1	x	n	n	n	x
COc1ccc(CNC(=O)N(C)C[C@H]2OCc3ccccc3-c3c(n(C)c4ccccc34)C(=O)N([C@@H](C)CO)C[C@@H]2C)cc1	x	x	x	n	58.0[16.7 µM]
Cc1ccc2[nH]c3c(c2c1)CN(C(=O)CN1c2ccc(F)cc2CCC1C)CC3 (stereo not given)	n	x	n	x	59.7
CCN1C(=O)[C@H]2[C@@H](c3ccc(C)cc3)N3C(=O)N(c4cccc(Br)c4)C(=O)[C@@]3(CC(C)C)[C@H]2C1=O	n	x	n	n	104.3
O=S(=O)(c1ccc(F)cc1)N(CCO)CC(O)Cn1c2ccccc2c2ccccc21 (stereo not given)	n	x	x	x	66.0
Cc1ccc(S(=O)(=O)N2CCC(=O)N(CCOCc3ccc(C(F)(F)F)cc3)CC2)cc1	n	n	n	n	69
CN(C(=S)NC1CCCCC1)C1(c2ccccc2Cl)CCCCC1=O (stereo not given)	n	n	n	x	93
CCC(=O)Nc1ccc2c(c1)OC[C@H](C)N(CC1CCCCC1)C[C@H](C)[C@@H](OC)CN(C)C2=O	x	n	n	x	87[16.7 µM]
CCOC(=O)c1ccc(NC(=O)c2ccc(CN3CCc4ccccc4C3)cc2)cc1	n	n	n	n	58
CCNC(=O)[C@H]1[C@H](CO)[C@H]2Cn3c(cccc3=O)[C@H]2N1CC1CCCCC1	x	n	x	x	n
CCc1nnc(NC(=O)CSc2ncnc3scc(-c4ccc(C)cc4)c23)s1	n	x	x	x	n
SMILES	PDI inh	INS-1E GSIS act	FN deposit inh	ERp5 block	Env fusion inh
Brc1ccc(-c2csc(-c3c[nH]c4ccccc34)n2)cc1	n	x	x	x	x
CN(C)C(=O)c1ccc(-c2ccc([C@@H]3[C@@H](CO)N4CCCCN(S(C)(=O)=O)C[C@H]34)cc2)cc1	x	n	x	n	x
CC(Oc1ccccc1Cl)C(=O)Nc1ccc(S(=O)(=O)Nc2nccs2)cc1 (stereo not given)	n	86.9	n	n	x
OC[C@@H]1CN(Cc2ccc(F)cc2)C[C@H](n2cnc3c(NCc4ccncc4)ncnc32)O1	n	n	n	n	n
CCN(Cc1ccccc1)C(=O)c1cccnc1	n	n	n	n	n
Cc1cccc(NC(=O)C2CCN(S(=O)(=O)c3ccc4c(c3)OCCO4)CC2)n1	n	n	n	n	x
COCC(=O)Nc1ccc2c(c1)[C@H]1C[C@@H](CC(=O)NCc3ccncc3)O[C@H](CO)[C@H]1O2	x	n	n	n	x
COCCOC(=O)c1[nH]c2c(c1C)C(=O)CC(c1cc(OC)c(OC)c(OC)c1)C2 (stereo not given)	n	n	n	n	n
C#CCn1c(S(=O)(=O)Cc2ccc(OC)cc2)nc(-c2ccccc2)c1-c1ccccc1	n	n	n	x	82
CC(=O)N(C)C[C@H]1[C@@H](c2ccc(-c3ccc(C#N)cc3)cc2)[C@@H](CO)N1C(C)=O	x	n	n	n	x
COCC(=O)Nc1ccc2c(c1)[C@H]1C[C@@H](CC(=O)NC3CCCC3)O[C@@H](CO)[C@H]1O2	x	n	x	n	n
